Test results taken from ChEMBL document CHEMBL4196061, “Novel topoisomerase I inhibitors. Syntheses and biological evaluation of phosphorus substituted quinoline derivates with antiproliferative activity” (Eur J Med Chem, 2018).

What was measured:
[1] = system: MRC5; assay: Antiproliferative activity against human MRC5 cells after 48 hrs by CCK-8 assay; assay type: cell-based; settings: MRC5, 48 h
In short: (§1)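 Cells seeded at 2-4 x 10^3 per well and grown overnight in 0.1 mL medium with 10% FBS at 37 °C under 5% CO2. Drugs were added on day 2 and cells incubated 48 h. CCK-8 was then added for 2 h at 37 °C and absorbance read at 450 nm. IC50 values were reported.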

[2] = target: T1, DNA topoisomerase 1 (Homo sapiens) (UniProt P11387); assay: (§2) Inhibition of recombinant human topoisomerase 1-mediated DNA relaxation expressed in Saccharomyces cerevisiae TopI null strain RS190 at 60 uM using negatively supercoiled pUC18 as substrate pretreated with enzyme for 15 mins followed by substrate addition measured after 3 mins by agarose gel electrophoresis
T1 sequence (whole entry): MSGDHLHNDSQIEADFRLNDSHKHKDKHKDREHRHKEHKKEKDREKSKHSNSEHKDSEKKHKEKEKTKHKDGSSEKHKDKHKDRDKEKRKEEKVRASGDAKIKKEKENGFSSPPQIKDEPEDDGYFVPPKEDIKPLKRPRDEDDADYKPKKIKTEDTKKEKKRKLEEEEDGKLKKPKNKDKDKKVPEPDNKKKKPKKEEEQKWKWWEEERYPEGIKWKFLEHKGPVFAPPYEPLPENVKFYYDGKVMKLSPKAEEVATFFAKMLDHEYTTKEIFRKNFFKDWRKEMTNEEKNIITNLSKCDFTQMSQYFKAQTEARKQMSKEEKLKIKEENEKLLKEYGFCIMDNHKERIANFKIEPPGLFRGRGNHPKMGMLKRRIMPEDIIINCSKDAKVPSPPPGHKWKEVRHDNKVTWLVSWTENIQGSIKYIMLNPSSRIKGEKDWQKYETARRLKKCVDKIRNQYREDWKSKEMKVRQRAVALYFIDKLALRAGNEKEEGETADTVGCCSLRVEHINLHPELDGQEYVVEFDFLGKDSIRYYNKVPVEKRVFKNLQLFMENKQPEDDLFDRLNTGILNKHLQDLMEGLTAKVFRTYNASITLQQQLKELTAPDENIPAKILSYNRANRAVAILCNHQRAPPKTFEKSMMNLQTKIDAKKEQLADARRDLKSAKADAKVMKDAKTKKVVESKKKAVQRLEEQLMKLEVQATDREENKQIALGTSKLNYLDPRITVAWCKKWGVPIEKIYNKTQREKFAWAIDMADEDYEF
In short: (§3)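 Human TopI was expressed from pHT143 (GAL promoter) in yeast RS190 and affinity-purified. Reactions used 110 ng/µL TopI and 0.5 µg supercoiled pUC18 in 20 µl buffer (20 mM Tris–HCl, 0.1 mM Na2EDTA, 10 mM MgCl2, 50 µg/mL acetylated BSA, 150 mM KCl, pH 7.5). Drug was mixed with enzyme before DNA was added, and reactions were stopped with SDS. Products were resolved on 1% agarose in TBE and stained with gel red.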

[3] = target: T1, DNA topoisomerase 1 (Homo sapiens); assay: as §2, with “80” for “60”, “1 min” for “3 mins”; in short: as §3
[4] = system: HEK293; assay: Antiproliferative activity against human HEK293 cells after 48 hrs by CCK-8 assay; settings: HEK293, 48 h
[5] = target: T1, DNA topoisomerase 1 (Homo sapiens); assay: as §2, with “10” for “60”; in short: as §3
[6] = target: T1, DNA topoisomerase 1 (Homo sapiens); assay: as §2, with “20” for “60”; in short: as §3
[7] = target: T1, DNA topoisomerase 1 (Homo sapiens); assay: as §2, with “40” for “60”; in short: as §3
[8] = target: T1, DNA topoisomerase 1 (Homo sapiens); assay: as §2, with “80” for “60”, “15 secs” for “3 mins”; in short: as §3
[9] = system: A549; assay: Antiproliferative activity against human A549 cells after 48 hrs by CCK-8 assay; assay type: functional, cell-based; settings: A549, 48 h; in short: as §1
[10] = system: SK-OV-3; assay: Antiproliferative activity against human SKOV3 cells after 48 hrs by CCK-8 assay; assay type: functional, cell-based; settings: SK-OV-3, 48 h; in short: as §1
[11] = target: T1, DNA topoisomerase 1 (Homo sapiens); assay: as §2, with “80” for “60”; in short: as §3

Row | Structure (SMILES) | IC50 [1] | inhibition [2] | inhibition [3] | IC50 [4] | inhibition [5] | inhibition [6] | inhibition [7] | inhibition [8] | IC50 [9] | IC50 [10] | inhibition [11]
1 | Fc1ccc([C@H]2C[C@@H](c3ccc(F)cc3)Nc3c2cccc3P(c2ccccc2)c2ccccc2)cc1 | > 50 µM | 20% | 75% | > 50 µM | 0% | 0% | 0% | 78% | 0.08 µM | > 50 µM | 75%
2 | Cc1ccc([C@H]2C[C@@H](c3ccc(F)cc3)Nc3c2cccc3P(c2ccccc2)c2ccccc2)cc1 | > 50 µM | 53% | 92% | > 50 µM | 20% | 28% | 52% | 96% | 0.25 µM | > 50 µM | 92%
3 | Cc1ccc([C@H]2C[C@@H](c3ccccc3)Nc3c2cccc3P(c2ccccc2)c2ccccc2)cc1 | > 50 µM | 22% | 79% | > 50 µM | 0% | 16% | 17% | 80% | 0.11 µM | > 50 µM | 76%
4 | FC(F)(F)c1ccc(-c2cc(-c3ccccc3)c3cccc(P(=S)(c4ccccc4)c4ccccc4)c3n2)cc1 | > 50 µM | 24% | 81% | > 50 µM | 8% | 10% | 18% | 81% | > 50 µM | > 50 µM | 81%
5 | c1ccc([C@H]2C[C@@H](c3ccccc3)Nc3c2cccc3P(c2ccccc2)c2ccccc2)cc1 | > 50 µM | 0% | 85% | > 50 µM | 0% | 0% | 0% | 85% | 0.6 µM | > 50 µM | 85%
